We go through 55 molecules from ChEMBL document CHEMBL1144259, “2-Mercaptoimidazoles, a new class of potent CCR2 antagonists” (Bioorg Med Chem Lett, 2005).

The nature of the test: Inhibitory activity against MCP-1 induced Calcium flux in […]. Format: functional, cell-based. The note with it: Homo sapiens, THP-1. The procedure, abridged:
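THP-1 cells loaded 30 min with 4 µM Fluo-3 AM at 2 million cells/mL (RPMI, 20 mM HEPES, 0.1% BSA, 5 mM probenecid). Washed into HEPES saline with 1.25 mM CaCl2, 2.5 mM probenecid and 0.1% BSA. Plated at 150,000 cells/well, preincubated 20 min with compound, then stimulated with 10^-7 M hMCP-1. FLIPR fluorescence recorded from 10 s before to 2 min after; maximal signal used.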
On the technique in general: A change in cytosolic calcium serves as a functional read-out for many receptors and channels.
One may read the IC50 as the concentration needed to halve the response being measured. For `CCC(c1ccc(F)c(C(F)(F)F)c1)n1c(C(=O)OC)cnc1S` (stereo not given), the IC50 was 1000 nM. To `CCC(c1ccc(C)c(C)c1)n1c(C(=O)OC)cnc1S` (stereo not given) belongs more than 10000 nM. To `CCC(c1cccc(Oc2ccccc2)c1)n1c(C(=O)OC)cnc1S` (stereo not given) belongs more than 10000 nM.

On to `COC(=O)c1cnc(S)n1C(C)(C)c1ccc(Cl)c(Cl)c1`, for which the concentration for half-maximal inhibition (IC50) is more than 10000 nM. Regarding `CCC(c1ccc(Cl)c(Cl)c1)n1c(S)nc(C(=O)O)c1C(=O)OC` (stereo not given), the half-maximal inhibitory concentration (IC50) was more than 10000 nM. Turning to `CCC(c1ccc(F)c(F)c1)n1c(C(=O)NCC(C)C)cnc1S` (stereo not given), the IC50 was more than 10000 nM. Regarding `CC[C@H](c1ccc(F)c(F)c1)n1c(S)nc(C(=O)OC)c1C(=O)OC`, the IC50 was 2000 nM. To `CCC(c1ccc(C(F)(F)F)cc1)n1c(C(=O)OC)cnc1S` (stereo not given) belongs more than 10000 nM; to `CCCCNC(=O)c1cnc(S)n1C(CC)c1ccc(F)c(F)c1` (stereo not given), more than 10000 nM.

For the molecule `COC(=O)c1cnc(S)n1C(c1ccc(Cl)c(Cl)c1)c1ccc(Cl)c(Cl)c1`, the IC50 was more than 10000 nM. To `CCCC(c1ccc(Cl)c(Cl)c1)n1c(C(=O)OC)cnc1S` (stereo not given) belongs 158 nM. With `CCC(c1ccc(Cl)c(Cl)c1)n1c(S)nc(C(N)=O)c1C#N` (stereo not given) the figure was 126 nM. For the molecule `CCC(c1ccc(Cl)c(Cl)c1)n1c(C(=O)O)cnc1S` (stereo not given), the IC50 was more than 10000 nM.

For `COCC(c1ccc(Cl)c(Cl)c1)n1c(C(=O)OC)cnc1S` (stereo not given), the IC50 is 316 nM. For `CCC(c1ccc(Cl)c(Cl)c1)n1c(S)nc(C(=O)OC)c1C(=O)OC` (stereo not given), the IC50 is 10 nM. To `CCC(c1ccc(Cl)c(Cl)c1)n1c(S)nc(C)c1C(=O)NC` (stereo not given) belongs more than 10000 nM; to `CCC(c1ccc(Cl)cc1)n1c(C(=O)OC)cnc1S` (stereo not given), more than 10000 nM; to `CC[C@@H](c1ccc(F)c(F)c1)n1c(S)nc(C(=O)OC)c1C(=O)OC`, 7.94 nM. As to `CCC(c1cc(F)cc(F)c1)n1c(C(=O)OC)cnc1S` (stereo not given), the IC50 is more than 10000 nM. With `CCC(c1ccc(F)c(F)c1)n1c(C(=O)N2CCCCC2)cnc1S` (stereo not given) the figure was more than 10000 nM.

On to `CCC(c1ccc(Cl)c(Cl)c1)n1c(C(=O)NC)cnc1S` (stereo not given), for which the 50% inhibitory concentration (IC50) was 316 nM. With `CCC(c1ccccc1)n1c(C(=O)OC)cnc1S` (stereo not given) the figure was more than 10000 nM; with `CC[C@@H](c1ccc(Cl)c(Cl)c1)n1c(S)nc(C(=O)OC)c1C(=O)OC`, 7.94 nM. For `CCC(c1cc(Cl)cc(Cl)c1)n1c(C(=O)OC)cnc1S` (stereo not given), the IC50 is more than 10000 nM.

For the molecule `CCC(c1ccc(Cl)c(Cl)c1)n1c(C(N)=O)cnc1S` (stereo not given), the IC50 is 50.1 nM. For `CC[C@@H](c1ccc(Cl)c(Cl)c1)n1c(C(=O)OC)cnc1S`, the IC50 was 126 nM.

Turning to `CCC(c1ccc(F)c(F)c1)n1c(S)nc(C(=O)OC)c1C(=O)OC` (stereo not given), the IC50 is 10 nM. For `CCC(c1ccc(Cl)c(Cl)c1)n1c(C(=O)OC(C)C)cnc1S` (stereo not given), the IC50 was 316 nM.

As to `CCC(c1ccc(Br)c(Br)c1)n1c(C(=O)OC)cnc1S` (stereo not given), the IC50 was 251 nM. With `CCC(c1ccc(F)c(F)c1)n1c(C(=O)N2CCOCC2)cnc1S` (stereo not given) the figure was more than 10000 nM. Turning to `COC(=O)c1cnc(S)n1C(c1ccc(Cl)c(Cl)c1)C1CCCCC1` (stereo not given), the IC50 was 10000 nM. With `COC(=O)c1cnc(S)n1C(c1ccc(Cl)c(Cl)c1)C1CC1` (stereo not given) the figure was 2000 nM; with `CCC(c1ccc(F)c(F)c1)n1c(C(N)=O)cnc1S` (stereo not given), 501 nM.

For `COC(=O)c1cnc(S)n1C(C)c1ccc(Cl)c(Cl)c1` (stereo not given), the IC50 is 251 nM.

On to `CCOC(=O)c1cnc(S)n1C(CC)c1ccc(F)c(F)c1` (stereo not given), for which the IC50 was 316 nM. In the case of `COC(=O)c1cnc(S)n1C(c1ccc(Cl)c(Cl)c1)c1cccs1` (stereo not given), the IC50 was more than 10000 nM. For `CCC(c1ccc(Cl)c(Cl)c1)n1c(CO)cnc1S` (stereo not given), the IC50 was more than 10000 nM. To `CCC(c1ccc(F)c(F)c1)n1c(C(=O)NC)cnc1S` (stereo not given) belongs 2000 nM; to `CCC(c1ccc(Cl)c(Cl)c1)n1c(S)nc(C(=O)NC)c1C(=O)NC` (stereo not given), 398 nM. In the case of `CCC(c1ccc(Cl)c(Cl)c1)n1c(S)nc(C(N)=O)c1C(N)=O` (stereo not given), the IC50 was 63.1 nM. With `CCC(c1ccc(Cl)c(Cl)c1)n1c(C#N)cnc1S` (stereo not given) the figure was 631 nM; with `CC[C@@H](c1ccc(Cl)c(Cl)c1)n1c(C(N)=O)cnc1S`, 39.8 nM; with `CC[C@H](c1ccc(Cl)c(Cl)c1)n1c(C(N)=O)cnc1S`, 10000 nM. As for `CCC(c1ccc(C(F)(F)F)c(F)c1)n1c(C(=O)OC)cnc1S` (stereo not given), the IC50 was 2000 nM. With `CCC(c1ccc(F)c(C(F)(F)F)c1)n1c(S)nc(C(=O)OC)c1C(=O)OC` (stereo not given) the figure was 100 nM; with `CCC(c1ccc(Cl)c(Cl)c1)n1c(C(=O)OC)cnc1S` (stereo not given), 200 nM. To `CC[C@H](c1ccc(Cl)c(Cl)c1)n1c(C(=O)OC)cnc1S` belongs 1580 nM; to `CCC(c1ccccc1Cl)n1c(C(=O)OC)cnc1S` (stereo not given), more than 10000 nM; to `CCC(c1cccc(Cl)c1)n1c(C(=O)OC)cnc1S` (stereo not given), more than 10000 nM. `CCC(c1ccc(Cl)c(Cl)c1)n1c(S)nc(C(=O)OC)c1C#N` (stereo not given): the IC50 is 39.8 nM. With `CCC(c1ccc(F)c(F)c1)n1c(C(=O)OC)cnc1S` (stereo not given) the figure was 1260 nM.

Regarding `CCC(c1ccc(OC)c(OC)c1)n1c(C(=O)OC)cnc1S` (stereo not given), the IC50 is more than 10000 nM.

Regarding `CCC(c1ccc(Cl)c(Cl)c1)n1c(S)nc(C)c1C(=O)OC` (stereo not given), the half-maximal inhibitory concentration (IC50) was 251 nM.

Regarding `CCC(c1ccc(F)c(F)c1)n1c(C(=O)N2CCCC2)cnc1S` (stereo not given), the IC50 is more than 10000 nM.

Turning to `CCC(c1ccc(C(F)(F)F)c(F)c1)n1c(S)nc(C(=O)OC)c1C(=O)OC` (stereo not given), the concentration for half-maximal inhibition (IC50) was 20 nM.
